Data from ChEMBL document CHEMBL1134594 (J Med Chem, 2001).
Where a SMILES comes first, the peptide text is derived from it. Bridges are numbered along the chain shown (N, C = ends).

How the values were obtained:
Glucagon receptor = Glucagon receptor (Rattus norvegicus, UniProt P30082); assay: Glucagon receptor binding measured as 50% inhibitory concentration
Outline: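 Membranes (50 µg protein) were taken from the livers of male Sprague Dawley rats (200-250 g), purified on a sucrose gradient. […] Nonspecific binding was defined with excess unlabeled peptide and subtracted. Run in triplicate, repeated twice.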

Adenylate cyclase [1] = assay: Adenylate cyclase activity measured as PA2; type: protein assay
Adenylate cyclase [2] = assay: Adenylate cyclase activity measured as 50% inhibitory concentration; type: protein assay
[3] = molecular target: T1, Adenylate cyclase (Rattus norvegicus) (UniProt D4A3N4+P26770+Q04400+P26769+Q03343+P40146+Q8CFM9+P21932); assay: Adenylate cyclase activity measured as percentage stimulation; type: protein assay; set-up: concentration or dose not given beside the values
[4] = molecular target: T1, Adenylate cyclase (Rattus norvegicus); assay: Adenylate cyclase activity measured as percentage stimulation at (20uM); type: protein assay
Outline: (§1)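 Rat liver plasma membranes (35 µg protein) incubated in 0.1 mL of 25 mM Tris (pH 7.5) with 0.4% BSA, 1 mM [α-32P]ATP, 5 mM MgCl2, GTP, 1 mM EDTA, 1 mM cAMP with [3H]cAMP tracer, and a phosphocreatine/creatine phosphokinase ATP-regenerating system. Labeled cAMP was isolated on Dowex cation-exchange and alumina columns.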

[5] = molecular target: T1, Adenylate cyclase (Rattus norvegicus); assay: Adenylate cyclase activity measured as percentage stimulation at (1 uM); type: protein assay; outline: as §1
[6] = molecular target: T1, Adenylate cyclase (Rattus norvegicus); assay: Adenylate cyclase activity measured as percentage stimulation at 20 uM; type: protein assay; outline: as §1

Chain of Glucagon receptor (P30082 whole entry): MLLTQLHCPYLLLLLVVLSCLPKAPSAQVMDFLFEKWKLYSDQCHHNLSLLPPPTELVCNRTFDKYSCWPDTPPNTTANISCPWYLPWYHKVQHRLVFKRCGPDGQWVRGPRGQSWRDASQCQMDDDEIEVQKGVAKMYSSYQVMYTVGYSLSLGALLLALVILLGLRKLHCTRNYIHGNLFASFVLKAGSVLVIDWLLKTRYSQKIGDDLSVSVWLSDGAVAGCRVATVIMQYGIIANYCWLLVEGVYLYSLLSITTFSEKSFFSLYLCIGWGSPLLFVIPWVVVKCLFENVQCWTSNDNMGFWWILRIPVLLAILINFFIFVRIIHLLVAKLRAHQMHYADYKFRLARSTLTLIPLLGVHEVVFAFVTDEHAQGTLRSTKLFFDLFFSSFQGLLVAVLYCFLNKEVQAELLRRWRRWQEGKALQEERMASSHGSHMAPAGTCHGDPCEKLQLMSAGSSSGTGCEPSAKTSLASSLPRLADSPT

Row | Compound | IC50 (Glucagon receptor) | pA2 (Adenylate cyclase [1]) | EC50 (Adenylate cyclase [2]) | Activity [3] | Activity [4] | Activity [5] | Activity [6]
1 | CSCC[C@H](NC(=O)[C@H](CC(C)C)NC(=O)[C@H](Cc1c[nH]c2ccccc12)NC(=O)[C@H](CCC(N)=O)NC(=O)[C@@H](NC(=O)[C@H](Cc1ccccc1)NC(=O)[C@H](CC(=O)O)NC(=O)[C@H](CCC(N)=O)NC(=O)[C@H](C)NC(=O)[C@H](CCCN=C(N)N)NC(=O)[C@H](CCCN=C(N)N)NC(=O)[C@H](CO)NC(=O)[C@H](CC(=O)O)NC(=O)[C@H](CC(C)C)NC(=O)[C@H](Cc1ccc(O)cc1)NC(=O)[C@H](CCCCN)NC(=O)[C@H](CO)NC(=O)[C@H](Cc1ccc(O)cc1)NC(=O)[C@H](CC(=O)O)NC(=O)[C@H](CO)NC(=O)[C@@H]1CCC(=O)NCCCC[C@H](NC(=O)[C@H](CO)NC(=O)[C@@H](N)Cc2c[nH]cn2)C(=O)NCC(=O)N[C@@H]([C@@H](C)O)C(=O)N[C@@H](Cc2ccccc2)C(=O)N1)C(C)C)C(=O)N[C@@H](CC(N)=O)C(=O)N[C@H](C(=O)O)[C@@H](C)O (H-HSKGTFESDYSKYLDSRRAQDFVQWLMNT-OH; lactam 3-7) | 6 nM | 8.28 | – | – | – | – | –
2 | CSCC[C@H](NC(=O)[C@H](CC(C)C)NC(=O)[C@H](Cc1c[nH]c2ccccc12)NC(=O)[C@H](CCC(N)=O)NC(=O)[C@@H](NC(=O)[C@H](Cc1ccccc1)NC(=O)[C@H](CC(=O)O)NC(=O)[C@H](CCC(N)=O)NC(=O)[C@H](C)NC(=O)[C@H](CCCN=C(N)N)NC(=O)[C@H](CCCN=C(N)N)NC(=O)[C@H](CO)NC(=O)[C@H](CC(=O)O)NC(=O)[C@H](CC(C)C)NC(=O)[C@H](Cc1ccc(O)cc1)NC(=O)[C@H](CCCCN)NC(=O)[C@H](CO)NC(=O)[C@H](Cc1ccc(O)cc1)NC(=O)[C@@H]1CSSC[C@H](NC(=O)[C@H](CCC(N)=O)NC(=O)[C@H](CO)NC(=O)[C@@H](N)Cc2c[nH]cn2)C(=O)N[C@@H]([C@@H](C)O)C(=O)N[C@@H](Cc2ccccc2)C(=O)N[C@@H]([C@@H](C)O)C(=O)N[C@@H](CO)C(=O)N1)C(C)C)C(=O)N[C@@H](CC(N)=O)C(=O)N[C@H](C(=O)O)[C@@H](C)O (H-HSQCTFTSCYSKYLDSRRAQDFVQWLMNT-OH; disulfide 4-9) | 84.5 nM | – | 295 nM | 7.5% | – | – | –
3 | CSCC[C@H](NC(=O)[C@H](CC(C)C)NC(=O)[C@H](Cc1c[nH]c2ccccc12)NC(=O)[C@H](CCC(N)=O)NC(=O)[C@@H](NC(=O)[C@H](Cc1ccccc1)NC(=O)[C@H](CC(=O)O)NC(=O)[C@H](CCC(N)=O)NC(=O)[C@H](C)NC(=O)[C@H](CCCN=C(N)N)NC(=O)[C@H](CCCN=C(N)N)NC(=O)[C@H](CO)NC(=O)[C@H](CC(=O)O)NC(=O)[C@H](CC(C)C)NC(=O)[C@H](Cc1ccc(O)cc1)NC(=O)[C@H](CCCCN)NC(=O)[C@H](CO)NC(=O)[C@H](Cc1ccc(O)cc1)NC(=O)[C@@H]1CCC(=O)NCCCC[C@H](NC(=O)CNC(=O)[C@H](CCC(N)=O)NC(=O)[C@H](CO)NC(=O)[C@@H](N)Cc2c[nH]cn2)C(=O)N[C@@H](Cc2ccccc2)C(=O)N[C@@H]([C@@H](C)O)C(=O)N[C@@H](CO)C(=O)N1)C(C)C)C(=O)N[C@@H](CC(N)=O)C(=O)N[C@H](C(=O)O)[C@@H](C)O (H-HSQGKFTSEYSKYLDSRRAQDFVQWLMNT-OH; lactam 5-9) | 0.2 nM | 8.26 | 390 nM | 12% | – | – | –
4 | CSCC[C@H](NC(=O)[C@H](CC(C)C)NC(=O)[C@H](Cc1c[nH]c2ccccc12)NC(=O)[C@H](CCC(N)=O)NC(=O)[C@@H](NC(=O)[C@H](Cc1ccccc1)NC(=O)[C@H](CC(=O)O)NC(=O)[C@H](CCC(N)=O)NC(=O)[C@H](C)NC(=O)[C@H](CCCN=C(N)N)NC(=O)[C@H](CCCN=C(N)N)NC(=O)[C@H](CO)NC(=O)[C@H](CC(=O)O)NC(=O)[C@H](CC(C)C)NC(=O)[C@H](Cc1ccc(O)cc1)NC(=O)[C@@H]1CSSC[C@H](NC(=O)[C@H](Cc2ccccc2)NC(=O)[C@@H](NC(=O)CNC(=O)[C@H](CCC(N)=O)NC(=O)[C@H](CO)NC(=O)[C@@H](N)Cc2c[nH]cn2)[C@@H](C)O)C(=O)N[C@@H](CO)C(=O)N[C@@H](CC(=O)O)C(=O)N[C@@H](Cc2ccc(O)cc2)C(=O)N[C@@H](CO)C(=O)N1)C(C)C)C(=O)N[C@@H](CC(N)=O)C(=O)N[C@H](C(=O)O)[C@@H](C)O (H-HSQGTFCSDYSCYLDSRRAQDFVQWLMNT-OH; disulfide 7-12) | 558 nM | – | 5900 nM | – | 53% | – | –
5 | CSCC[C@H](NC(=O)[C@H](CC(C)C)NC(=O)[C@H](Cc1c[nH]c2ccccc12)NC(=O)[C@H](CCC(N)=O)NC(=O)[C@@H](NC(=O)[C@H](Cc1ccccc1)NC(=O)[C@H](CC(=O)O)NC(=O)[C@H](CCC(N)=O)NC(=O)[C@@H]1CSSC[C@H](NC(=O)[C@H](Cc2ccc(O)cc2)NC(=O)[C@H](CCCCN)NC(=O)[C@H](CO)NC(=O)[C@H](Cc2ccc(O)cc2)NC(=O)[C@H](CC(=O)O)NC(=O)[C@H](CO)NC(=O)[C@@H](NC(=O)[C@H](Cc2ccccc2)NC(=O)[C@@H](NC(=O)CNC(=O)[C@H](CCC(N)=O)NC(=O)[C@H](CO)NC(=O)[C@@H](N)Cc2c[nH]cn2)[C@@H](C)O)[C@@H](C)O)C(=O)N[C@@H](CC(=O)O)C(=O)N[C@@H](CO)C(=O)N[C@@H](CCCN=C(N)N)C(=O)N[C@@H](CCCN=C(N)N)C(=O)N1)C(C)C)C(=O)N[C@@H](CC(N)=O)C(=O)N[C@H](C(=O)O)[C@@H](C)O (H-HSQGTFTSDYSKYCDSRRCQDFVQWLMNT-OH; disulfide 14-19) | 562 nM | – | 7500 nM | – | – | – | 30%

Other lines, results leading:

Row | IC50 (Glucagon receptor) | pA2 (Adenylate cyclase [1]) | EC50 (Adenylate cyclase [2]) | Activity [3] | Activity [4] | Activity [5] | Activity [6] | Compound
6 | – | – | 59 nM | – | 100% | – | – | CSCC[C@H](NC(=O)[C@H](CC(C)C)NC(=O)[C@H](Cc1c[nH]c2ccccc12)NC(=O)[C@H](CCC(N)=O)NC(=O)[C@@H](NC(=O)[C@H](Cc1ccccc1)NC(=O)[C@H](CC(=O)O)NC(=O)[C@H](CCC(N)=O)NC(=O)[C@H](C)NC(=O)[C@H](CCCN=C(N)N)NC(=O)[C@H](CCCN=C(N)N)NC(=O)[C@H](CO)NC(=O)[C@H](CC(=O)O)NC(=O)[C@H](CC(C)C)NC(=O)[C@H](Cc1ccc(O)cc1)NC(=O)[C@H](CS)NC(=O)[C@H](CO)NC(=O)[C@H](Cc1ccc(O)cc1)NC(=O)[C@H](CC(=O)O)NC(=O)[C@H](CO)NC(=O)[C@H](CS)NC(=O)[C@H](Cc1ccccc1)NC(=O)[C@@H](NC(=O)CNC(=O)[C@H](CCC(N)=O)NC(=O)[C@H](CO)NC(=O)[C@@H](N)Cc1c[nH]cn1)[C@@H](C)O)C(C)C)C(=O)N[C@@H](CC(N)=O)C(=O)N[C@H](C(=O)O)[C@@H](C)O (H-HSQGTFCSDYSCYLDSRRAQDFVQWLMNT-OH)
7 | 1.7 nM | – | 6.3 nM | 85% | – | – | – | CSCC[C@H](NC(=O)[C@H](CC(C)C)NC(=O)[C@H](Cc1c[nH]c2ccccc12)NC(=O)[C@H](CCC(N)=O)NC(=O)[C@@H](NC(=O)[C@H](Cc1ccccc1)NC(=O)[C@H](CC(=O)O)NC(=O)[C@H](CCC(N)=O)NC(=O)[C@H](C)NC(=O)[C@H](CCCN=C(N)N)NC(=O)[C@@H]1CCC(=O)NCCCC[C@H](NC(=O)[C@H](CCCCN)NC(=O)[C@H](CO)NC(=O)[C@H](Cc2ccc(O)cc2)NC(=O)[C@H](CC(=O)O)NC(=O)[C@H](CO)NC(=O)[C@@H](NC(=O)[C@H](Cc2ccccc2)NC(=O)[C@@H](NC(=O)CNC(=O)[C@H](CCC(N)=O)NC(=O)[C@H](CO)NC(=O)[C@@H](N)Cc2c[nH]cn2)[C@@H](C)O)[C@@H](C)O)C(=O)N[C@@H](CC(C)C)C(=O)N[C@@H](CC(=O)O)C(=O)N[C@@H](CO)C(=O)N1)C(C)C)C(=O)N[C@@H](CC(N)=O)C(=O)N[C@H](C(=O)O)[C@@H](C)O (H-HSQGTFTSDYSKKLDSERAQDFVQWLMNT-OH; lactam 13-17)
8 | 13.7 nM | – | 236 nM | – | – | 100% | – | CSCC[C@H](NC(=O)[C@H](CC(C)C)NC(=O)[C@H](Cc1c[nH]c2ccccc12)NC(=O)[C@H](CCC(N)=O)NC(=O)[C@@H](NC(=O)[C@H](Cc1ccccc1)NC(=O)[C@H](CC(=O)O)NC(=O)[C@H](CCC(N)=O)NC(=O)[C@H](CS)NC(=O)[C@H](CCCN=C(N)N)NC(=O)[C@H](CCCN=C(N)N)NC(=O)[C@H](CO)NC(=O)[C@H](CC(=O)O)NC(=O)[C@H](CS)NC(=O)[C@H](Cc1ccc(O)cc1)NC(=O)[C@H](CCCCN)NC(=O)[C@H](CO)NC(=O)[C@H](Cc1ccc(O)cc1)NC(=O)[C@H](CC(=O)O)NC(=O)[C@H](CO)NC(=O)[C@@H](NC(=O)[C@H](Cc1ccccc1)NC(=O)[C@@H](NC(=O)CNC(=O)[C@H](CCC(N)=O)NC(=O)[C@H](CO)NC(=O)[C@@H](N)Cc1c[nH]cn1)[C@@H](C)O)[C@@H](C)O)C(C)C)C(=O)N[C@@H](CC(N)=O)C(=O)N[C@H](C(=O)O)[C@@H](C)O (H-HSQGTFTSDYSKYCDSRRCQDFVQWLMNT-OH)
9 | 652 nM | – | 23 nM | 19% | – | – | – | CSCC[C@H](NC(=O)[C@H](CC(C)C)NC(=O)[C@H](Cc1c[nH]c2ccccc12)NC(=O)[C@H](CCC(N)=O)NC(=O)[C@@H](NC(=O)[C@H](Cc1ccccc1)NC(=O)[C@H](CC(=O)O)NC(=O)[C@H](CCC(N)=O)NC(=O)[C@H](C)NC(=O)[C@H](CCCN=C(N)N)NC(=O)[C@H](CCCN=C(N)N)NC(=O)[C@H](CO)NC(=O)[C@H](CC(=O)O)NC(=O)[C@H](CC(C)C)NC(=O)[C@@H]1CCC(=O)NCCCC[C@H](NC(=O)[C@H](CO)NC(=O)[C@@H](NC(=O)[C@H](Cc2ccccc2)NC(=O)[C@@H](NC(=O)CNC(=O)[C@H](CCC(N)=O)NC(=O)[C@H](CO)NC(=O)[C@@H](N)Cc2c[nH]cn2)[C@@H](C)O)[C@@H](C)O)C(=O)N[C@@H](Cc2ccc(O)cc2)C(=O)N[C@@H](CO)C(=O)N[C@@H](CCCCN)C(=O)N1)C(C)C)C(=O)N[C@@H](CC(N)=O)C(=O)N[C@H](C(=O)O)[C@@H](C)O (H-HSQGTFTSKYSKELDSRRAQDFVQWLMNT-OH; lactam 9-13)
